Assay results gathered from unrelated publications.
Target: Dual specificity mitogen-activated protein kinase kinase 2 (MAP2K2, Homo sapiens, UniProt P36507)

SMILES | test | conditions | quantity | value
COc1cc(Nc2cnc(C#N)c(O[C@H](C)CN(C)C)n2)ncc1-c1cnn(C)c1 | enzyme activity, inhibitor, radiometric | 1 µM | remaining activity | 76%
CCOc1cc(-c2nncn2C)ccc1Nc1ncc2cc(C)nc(NCC(C)(C)C)c2n1 | enzyme activity, inhibitor, FRET | 1 µM | inhibition | 18%
O=C1NC(=O)c2cc(Nc3ccc(F)cc3)c(Nc3ccc(F)cc3)cc21 | cell-free assay | 0.5 µM | remaining signal | 89.5%
FC(F)c1nc2ccccc2n1-c1nc(N2CCOCC2)nc(N2CCOCC2)n1 | enzyme activity, inhibitor | 10 µM | remaining activity | 95%
CN1CCN(c2cnc3c(C4CCN(C(=O)c5ccc(OC(F)(F)F)cc5N)CC4)ncnc3c2)CC1 | cell-free assay, competition with immobilised ligand | 1 µM | remaining binding | 100%
Cn1c2c(c3ccc(Cl)c(Cl)c31)C(C#N)C(C)(C)NC2=O (centres unmarked) | thermal stability, DSF | 10 µM | ΔTm | -0.5 °C
COc1cc(Cl)c(C(=O)N[C@@H](CN[C@H]2CC[C@@H](N)CC2)Cc2ccc(C#N)cc2)cc1-c1ccc(CN[C@H](C)c2ccc(C)cc2)o1 | enzyme activity, inhibitor | 1 µM | remaining activity | 115%
O=C(NCc1ncc(C(F)(F)F)cc1Cl)c1ccc2c(c1)C1(CCS(=O)(=O)CC1)[C@@H](C1CC1)N2S(=O)(=O)c1ccc(F)cc1 | cell-free assay, competition with immobilised ligand | 1 µM | remaining binding | 78%
COc1cc(-c2cc(-c3ccc(N4CCNCC4)cc3)cnc2C)cc(OC)c1OC | enzyme activity, inhibitor | 0.1 µM | inhibition | 4%
N#CC1c2c([nH]c3c(Cl)c(Cl)ccc23)C(=O)NC12CCCCC2 (racemic) | thermal stability, DSF | 10 µM | ΔTm | -0.8 °C
CN(C)C(=O)Cn1cc(-c2nc([C@@](C)(c3ccc(-c4cnc(N)nc4)cc3)C3CC3)no2)cn1 | cell-free assay, competition with immobilised ligand | 1 µM | remaining binding | 86%
FC(F)(F)Oc1cccc(-c2cnc3ccc(-c4ccncc4)nn23)c1 | enzyme activity, inhibitor, radiometric | 5 µM | activity vs control | 94%
CCCOc1ccc([C@H]2[C@H](C(=O)O)[C@@H](c3ccc4c(c3)OCO4)CN2CC(=O)Nc2c(CC)cccc2CC)cc1 | cell-free assay, competition with immobilised ligand | 1 µM | remaining binding | 62%
O=C(CSc1nc2nccnc2c(=O)n1CCc1ccccc1)Nc1nccs1 | enzyme activity, inhibitor | 10 µM | inhibition | -3%
Cn1c2c(Cl)c(Cl)ccc2c2cn[nH]c(=O)c21 | thermal stability, DSF | 10 µM | ΔTm | -0.3 °C
O=S(=O)(NC1CCC(c2cc(F)ccc2F)(S(=O)(=O)c2ccc(Cl)cc2)CC1)C(F)(F)F (centres unmarked) | cell-free assay, competition with immobilised ligand | 1 µM | remaining binding | 100%

SMILES | test | conditions | quantity | value
COc1cc2ncnc(Nc3ccc(Oc4ccccc4)c(C)c3C)c2cc1OC | enzyme activity, inhibitor | 1 µM | inhibition | -7%
CC1(C)NC(=O)c2[nH]c3c(Cl)c(Cl)ccc3c2C1C#N (centres unmarked) | thermal stability, DSF | 10 µM | ΔTm | -0.4 °C
CCc1ccccc1C(=O)Nc1n[nH]c2c(C)c(F)c(C3C(C#N)=C(C)N(C)C(C)=C3C#N)cc12 | cell-free assay, competition with immobilised ligand | 1 µM | remaining binding | 100%
CC(C)(C)c1nc2c(s1)c1nc(N)ncc1c1ccc(NS(=O)(=O)c3c(F)cccc3F)c(F)c12 | enzyme activity, inhibitor, radiometric | 1 µM | remaining activity | 92%
Cn1c2c(c3ccc(Cl)c(Cl)c31)C(C#N)C1(CCOCC1)NC2=O (centres unmarked) | thermal stability, DSF | 10 µM | ΔTm | -0.4 °C
Cc1ccc(C(=O)Nc2ccc(CN3CCN(C)CC3)c(C(F)(F)F)c2)cc1C#Cc1cnc2cccnn12 | enzyme activity, inhibitor | 23.5 nM | remaining activity | 97%
O=C1Nc2ccc(Cl)cc2C1=Cc1cc(Cl)c(O)c(Cl)c1 | cell-free assay | 0.5 µM | remaining signal | 82%
Cc1ccc(C(=O)NCc2ccsc2)cc1C#Cc1cn(C(C)C)c2ncnc(N)c12 | enzyme activity, inhibitor | 1 µM | activity vs control | 81%
CS(=O)(=O)N1CCCC(NC(=O)[C@H](CCC2CCCCC2)NC(=O)c2ccc(CNc3ncnc4c3nnn4-c3ccccc3)cc2)C1 (some centres unmarked) | cell-free assay, competition with immobilised ligand | 0.1 µM | remaining binding | 90%
CCCS(=O)(=O)Nc1ccc(F)c(C(=O)c2c[nH]c3ncc(-c4ccc(Cl)cc4)cc23)c1F | enzyme activity, inhibitor | 1 µM | inhibition | < 10%
O=C(Nc1cnn(-c2csc(C(=O)NC3COC3)c2)c1)Nc1ccccc1Cl | enzyme activity, inhibitor | 5 µM | remaining activity | 92.2%
C#Cc1cccc(Nc2ncnc3cc(OCCOC)c(OCCOC)cc23)c1 | cell-free assay | 0.5 µM | remaining signal | 105%
CCN1CCC2(CC1)NC(=O)c1c(c3ccc(Cl)c(Cl)c3n1C)C2C#N (racemic) | thermal stability, DSF | 10 µM | ΔTm | -0.1 °C
Nc1c(C(=O)NCc2ccc(C(=O)NCCCC3CCCCC3)cc2)cnn1-c1ccccc1 | cell-free assay, competition with immobilised ligand | 0.1 µM | remaining binding | 100%
CN1CCC2(CC1)NC(=O)c1c(c3ccc(Cl)c(Cl)c3n1C)C2C#N (racemic) | thermal stability, DSF | 10 µM | ΔTm | -0.3 °C
Nc1ncnc2occ(-c3ccc(NC(=O)Nc4cc(C(F)(F)F)ccc4F)cc3)c12 | cell-free assay, inhibitor | 20 µM | remaining signal | 7.1%
